Experimental data published in ChEMBL document CHEMBL3297681, “Design, synthesis, and biological evaluations of tumor-targeting dual-warhead conjugates for a taxoid-camptothecin combination chemotherapy” (J Med Chem, 2014).

Tests used:
[1] = tested on: MX1; test: Cytotoxicity against human MX1 cells overexpressing biotin receptor assessed as growth inhibition pretreated for 24 hrs with camptothecin then incubated for 48 hrs by MTT assay in presence of camptothecin; format: functional, cell-based
Outline: (§1)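 Cells were seeded at 8000–10000 per well and preincubated 24 h. Camptothecin serial dilutions were given first for 24 h at 37 °C. An equimolar amount of taxoid was then added for a further 48 h at 37 °C. Viability was read by MTT at 570 nm, and IC50 came from a four-parameter logistic fit, in triplicate.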

[2] = tested on: MCF7; test: Cytotoxicity against human MCF7 cells overexpressing biotin receptor assessed as growth inhibition pretreated for 24 hrs with camptothecin then incubated for 48 hrs by MTT assay in presence of camptothecin; format: functional, cell-based; outline: as §1
[3] = Cytotoxicity against mouse ID8 cells overexpressing biotin receptor assessed as growth inhibition pretreated for 24 hrs with camptothecin then incubated for 48 hrs by MTT assay in presence of camptothecin; format: functional, cell-based; outline: as §1
[4] = tested on: L1210; test: Cytotoxicity against mouse L1210 cells overexpressing folate receptor assessed as growth inhibition pretreated for 24 hrs with camptothecin then incubated for 48 hrs by MTT assay in presence of camptothecin; format: functional, cell-based; outline: as §1
[5] = tested on: MX1; test: Cytotoxicity against human MX1 cells overexpressing biotin receptor assessed as growth inhibition after 72 hrs by MTT assay; format: functional, cell-based
Outline: (§2)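 Continuous 72 h exposure at 37 °C. Cells were seeded at 0.5–1.5 × 10^4 per well, and adherent lines were left to settle overnight before the medium was refreshed. DMSO was ≤1%. Read-out was MTT (0.5 mg/mL, 3 h), with formazan dissolved in 0.1 N HCl/2-propanol plus 10% Triton X-100 and absorbance read at 570 nm. IC50 came from a four-parameter logistic fit, in triplicate.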

[6] = tested on: MCF7; test: Cytotoxicity against human MCF7 cells overexpressing biotin receptor assessed as growth inhibition after 72 hrs by MTT assay; format: functional, cell-based; outline: as §2
[7] = Cytotoxicity against mouse ID8 cells overexpressing biotin receptor assessed as growth inhibition after 72 hrs by MTT assay; format: functional, cell-based; outline: as §2
[8] = tested on: MX1; test: Cytotoxicity against human MX1 cells overexpressing biotin receptor assessed as growth inhibition at 1:1 compound to camptothecin ratio after 72 hrs by MTT assay in presence of camptothecin; format: functional, cell-based; details: MX1, 72 h
Outline: (§3)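 Cells were exposed simultaneously to an equimolar taxoid/camptothecin mixture for 72 h at 37 °C. Viability was read by MTT (0.5 mg/mL, 3 h, absorbance 570 nm). IC50 came from a four-parameter logistic fit of viability against concentration, in triplicate.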

[9] = tested on: MCF7; test: Cytotoxicity against human MCF7 cells overexpressing biotin receptor assessed as growth inhibition at 1:1 compound to camptothecin ratio after 72 hrs by MTT assay in presence of camptothecin; format: functional, cell-based; details: MCF7, 72 h; outline: as §3
[10] = Cytotoxicity against mouse ID8 cells overexpressing biotin receptor assessed as growth inhibition at 1:1 compound to camptothecin ratio after 72 hrs by MTT assay in presence of camptothecin; format: functional, cell-based; details: ID8, 72 h; outline: as §3
[11] = tested on: L1210; test: Cytotoxicity against mouse L1210 cells overexpressing folate receptor assessed as growth inhibition at 1:1 compound to camptothecin ratio after 72 hrs by MTT assay in presence of camptothecin; format: functional, cell-based; details: L1210, 72 h; outline: as §3
[12] = tested on: MX1; test: Cytotoxicity against human MX1 cells overexpressing biotin receptor assessed as growth inhibition treated for 24 hrs then incubated 48 hrs with camptothecin by MTT assay in presence of camptothecin; format: functional, cell-based
Outline: (§4)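 Cells were seeded at 8000–10000 per well and preincubated 24 h. Taxoid was given first for 24 h at 37 °C. An equimolar amount of camptothecin was then added for another 48 h at 37 °C. Viability was read by MTT at 570 nm, and IC50 came from a four-parameter logistic fit, in triplicate.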

[13] = tested on: MCF7; test: Cytotoxicity against human MCF7 cells overexpressing biotin receptor assessed as growth inhibition treated for 24 hrs then incubated 48 hrs with camptothecin by MTT assay in presence of camptothecin; format: functional, cell-based; outline: as §4
[14] = Cytotoxicity against mouse ID8 cells overexpressing biotin receptor assessed as growth inhibition treated for 24 hrs then incubated 48 hrs with camptothecin by MTT assay in presence of camptothecin; format: functional, cell-based; outline: as §4
[15] = tested on: L1210; test: Cytotoxicity against mouse L1210 cells overexpressing folate receptor assessed as growth inhibition treated for 24 hrs then incubated 48 hrs with camptothecin by MTT assay in presence of camptothecin; format: functional, cell-based; outline: as §4
[16] = Cytotoxicity against human WI38 cells assessed as growth inhibition after 72 hrs by MTT assay; details: WI-38, 72 h
[17] = tested on: L1210; test: Cytotoxicity against mouse L1210 cells overexpressing biotin receptor assessed as growth inhibition after 72 hrs by MTT assay; details: L1210, 72 h
[18] = Drug uptake in mouse ID8 cells at 10 uM after 10 hrs by confocal fluorescence microscopy analysis; format: ADME, cell-based; details: id8, 10 h
Outline: (§5)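 Cells were incubated with 10 μM conjugate at 37 °C for 10 h, washed thoroughly, and resuspended in PBS. Internalization was imaged by confocal microscopy using camptothecin's intrinsic fluorescence.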

[19] = tested on: MCF7; test: Drug uptake in human MCF7 cells at 10 uM after 10 hrs by confocal fluorescence microscopy analysis; format: ADME, cell-based; details: mcf7, 10 h; outline: as §5
[20] = tested on: MX1; test: Cytotoxicity against human MX1 cells overexpressing biotin receptor assessed as growth inhibition after 24 hrs by MTT assay; format: functional, cell-based
Outline: (§6)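 Conjugate was incubated with cells for 24 h at 37 °C, then removed by PBS washing. GSH-OEt (6 equiv to conjugate) in medium was added to release drug, followed by a further 48 h at 37 °C (72 h total). Read-out was MTT at 570 nm. IC50 came from a four-parameter logistic fit, in triplicate.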

[21] = tested on: MCF7; test: Cytotoxicity against human MCF7 cells overexpressing biotin receptor assessed as growth inhibition after 24 hrs by MTT assay; format: functional, cell-based; outline: as §6
[22] = Cytotoxicity against mouse ID8 cells overexpressing biotin receptor assessed as growth inhibition after 24 hrs by MTT assay; format: functional, cell-based
[23] = tested on: L1210; test: Cytotoxicity against mouse L1210 cells overexpressing folate receptor assessed as growth inhibition after 24 hrs by MTT assay; format: functional, cell-based; outline: as §6
[24] = tested on: L1210; test: Cytotoxicity against mouse L1210 cells overexpressing folate receptor assessed as growth inhibition after 72 hrs by MTT assay; format: functional, cell-based; outline: as §2
[25] = Cytotoxicity against human WI38 cells overexpressing biotin receptor assessed as growth inhibition after 72 hrs by MTT assay; format: functional, cell-based; details: wi-38; outline: as §2

SMILES | IC50 ([5]; Homo sapiens, MX1, 72 h) | IC50 ([6]; Homo sapiens, MCF7, 72 h) | IC50 ([7]; Mus musculus, ID8, 72 h) | IC50 [16] | IC50 [17] | IC50 ([5]; mx1) | IC50 ([6]; mcf7) | IC50 ([7]; id8) | IC50 [24] | IC50 [25] | IC50 ([20]; mx1) | IC50 ([21]; mcf7) | IC50 ([22]; id8) | IC50 ([23]; l1210) | further results
CC(=O)O[C@@]12CCO[C@@H]1C[C@H](O)[C@@]1(C)C(=O)[C@H](OC(=O)C3CC3)C3=C(C)[C@@H](OC(=O)[C@H](O)[C@H](C=C(C)C)NC(=O)OC(C)(C)C)C[C@@](O)([C@@H](OC(=O)c4ccccc4)[C@H]21)C3(C)C | 2.01 nM | 0.44 nM | 1.11 nM | 5.89 nM | 2.14 nM | – | – | – | – | – | – | – | – | – | IC50 [1]: > 5000 nM; IC50 [2]: 79.2 nM; IC50 [3]: 110 nM; IC50 [4]: 949 nM; IC50 [8]: 1.88 nM; IC50 [9]: 0.4 nM; IC50 [10]: 1.02 nM; IC50 [11]: 4.14 nM; IC50 [12]: 1.98 nM; IC50 [13]: 0.33 nM; IC50 [14]: 0.96 nM; IC50 [15]: 3.51 nM
CC[C@@]1(OC(=O)Cc2ccccc2SSC(C)CCC(=O)NCCOCCOCCOCCn2cc(CNc3nc(NCCNC(=O)CCC(C)SSc4ccccc4CC(=O)O[C@@H](C(=O)O[C@H]4C[C@@]5(O)[C@@H](OC(=O)c6ccccc6)[C@@H]6[C@]7(OC(C)=O)CCO[C@@H]7C[C@H](O)[C@@]6(C)C(=O)[C@H](OC(=O)C6CC6)C(=C4C)C5(C)C)[C@H](C=C(C)C)NC(=O)OC(C)(C)C)nc(NCCOCCOCCOCCNC(=O)CCCC[C@@H]4SC[C@@H]5NC(=O)N[C@@H]54)n3)nn2)C(=O)OCc2c1cc1n(c2=O)Cc2cc3ccccc3nc2-1 (stereo not given in full) | 51.7 nM | 19 nM | 23.4 nM | 742 nM | 39.1 nM | – | – | – | – | – | – | – | – | – | Drug uptake [18]: Active; Drug uptake [19]: Active; IC50 ([20]; Homo sapiens, MX1, 24 h): 9.8 nM; IC50 ([21]; Homo sapiens, MCF7, 24 h): 3.2 nM; IC50 ([22]; Mus musculus, ID8, 24 h): 5.7 nM; IC50 ([23]; Mus musculus, L1210, 24 h): 7.4 nM
CC[C@@]1(OC(=O)CCC(=O)NCCOCCOCCOCCn2cc(CNc3nc(NCCNC(=O)CCC(C)SSc4ccccc4CC(=O)O[C@@H](C(=O)O[C@H]4C[C@@]5(O)[C@@H](OC(=O)c6ccccc6)[C@@H]6[C@]7(OC(C)=O)CCO[C@@H]7C[C@H](O)[C@@]6(C)C(=O)[C@H](OC(=O)C6CC6)C(=C4C)C5(C)C)[C@H](C=C(C)C)NC(=O)OC(C)(C)C)nc(NCCOCCOCCOCCNC(=O)CCCC[C@@H]4SC[C@@H]5NC(=O)N[C@@H]54)n3)nn2)C(=O)OCc2c1cc1n(c2=O)Cc2cc3ccccc3nc2-1 (stereo not given in full) | – | – | – | – | – | 65.1 nM | 21.1 nM | 25.6 nM | 42.5 nM | 868 nM | 20.8 nM | 9.4 nM | 10.3 nM | 13.7 nM | –
CC(=O)O[C@@]12CCO[C@@H]1C[C@H](O)[C@@]1(C)C(=O)[C@H](OC(=O)C3CC3)C3=C(C)[C@@H](OC(=O)[C@H](OC(=O)Cc4ccccc4SSC(C)CCC(=O)NCCNc4nc(NCCOCCOCCOCCNC(=O)CCCC[C@@H]5SC[C@@H]6NC(=O)N[C@@H]65)nc(NCc5cn(CCOCCOCCOCCNC(=O)CCC(C)SSc6ccccc6CC(=O)Oc6ccccc6)nn5)n4)[C@H](C=C(C)C)NC(=O)OC(C)(C)C)C[C@@](O)([C@@H](OC(=O)c4ccccc4)[C@H]21)C3(C)C (stereo not given in full) | – | – | – | – | – | 66.9 nM | 23.1 nM | 26.7 nM | 50.9 nM | 941 nM | 23.6 nM | 9.9 nM | 15.6 nM | 14.4 nM | –
CC[C@@]1(OC(=O)Cc2ccccc2SSC(C)CCC(=O)NCCOCCOCCOCCn2cc(CNc3nc(NCCNC(=O)CCC(C)SSc4ccccc4CC(=O)Oc4ccccc4)nc(NCCOCCOCCOCCNC(=O)CCCC[C@@H]4SC[C@@H]5NC(=O)N[C@@H]54)n3)nn2)C(=O)OCc2c1cc1n(c2=O)Cc2cc3ccccc3nc2-1 (stereo not given in full) | – | – | – | – | – | > 5000 nM | 1260 nM | > 5000 nM | 319 nM | 1440 nM | > 5000 nM | 538 nM | 2390 nM | 177 nM | –
CC[C@@]1(O)C(=O)OCc2c1cc1n(c2=O)Cc2cc3ccccc3nc2-1 [CAMPTOTHECIN] | 1700 nM | 65.1 nM | 474 nM | 786 nM | 510 nM | – | – | – | – | – | – | – | – | – | –
